Usually pIC50 stands for the IC50 on a negative log10 scale, so that one unit is a factor of ten.

Structures are written as SMILES. pIC50: −log10 of the molar value.

One experiment concerns the target T1, Histone deacetylase 8 (Homo sapiens, UniProt Q9BY41).
T1 sequence (Q9BY41 whole entry): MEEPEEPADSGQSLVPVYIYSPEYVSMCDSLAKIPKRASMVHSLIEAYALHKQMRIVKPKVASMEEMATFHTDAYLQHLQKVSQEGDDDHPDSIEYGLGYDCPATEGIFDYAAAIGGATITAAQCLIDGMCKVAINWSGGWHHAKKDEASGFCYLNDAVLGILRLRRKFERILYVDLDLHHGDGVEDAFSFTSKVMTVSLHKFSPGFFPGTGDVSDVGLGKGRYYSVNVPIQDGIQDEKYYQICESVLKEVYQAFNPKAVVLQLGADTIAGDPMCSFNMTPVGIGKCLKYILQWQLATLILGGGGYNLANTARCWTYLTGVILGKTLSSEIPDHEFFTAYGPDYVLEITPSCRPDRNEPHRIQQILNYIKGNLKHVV
Briefly: Inhibition of recombinant HDAC8 (unknown origin) expressed in Escherichia coli BL21(DE3) after 60 mins using trichostatin A by label-free mass spectrometry-based SAMDI assay.

Experiment [1] is described as follows: Inhibition of NTHi-induced NF-kappaB activation in human BEAS-2B cells treated 1 hr before NTHi stimulation measured after 5 hrs by luciferase assay. It counts as cell-based. The settings on record: for pIC50: Homo sapiens, BEAS-2B, read-out: IC50.
The species named for another experiment is Homo sapiens. The settings on record: at 1 µM.
Another experiment addresses Histone deacetylase 1 (Homo sapiens, UniProt Q13547). Put plainly: Inhibition of recombinant HDAC1 (unknown origin) expressed in Escherichia coli BL21(DE3) after 60 mins using trichostatin A by label-free mass spectrometry-based SAMDI assay.
Experiment [2] deals with T2, Protein deacetylase HDAC6 (Homo sapiens, UniProt Q9UBN7).
T2 sequence (Q9UBN7 whole entry): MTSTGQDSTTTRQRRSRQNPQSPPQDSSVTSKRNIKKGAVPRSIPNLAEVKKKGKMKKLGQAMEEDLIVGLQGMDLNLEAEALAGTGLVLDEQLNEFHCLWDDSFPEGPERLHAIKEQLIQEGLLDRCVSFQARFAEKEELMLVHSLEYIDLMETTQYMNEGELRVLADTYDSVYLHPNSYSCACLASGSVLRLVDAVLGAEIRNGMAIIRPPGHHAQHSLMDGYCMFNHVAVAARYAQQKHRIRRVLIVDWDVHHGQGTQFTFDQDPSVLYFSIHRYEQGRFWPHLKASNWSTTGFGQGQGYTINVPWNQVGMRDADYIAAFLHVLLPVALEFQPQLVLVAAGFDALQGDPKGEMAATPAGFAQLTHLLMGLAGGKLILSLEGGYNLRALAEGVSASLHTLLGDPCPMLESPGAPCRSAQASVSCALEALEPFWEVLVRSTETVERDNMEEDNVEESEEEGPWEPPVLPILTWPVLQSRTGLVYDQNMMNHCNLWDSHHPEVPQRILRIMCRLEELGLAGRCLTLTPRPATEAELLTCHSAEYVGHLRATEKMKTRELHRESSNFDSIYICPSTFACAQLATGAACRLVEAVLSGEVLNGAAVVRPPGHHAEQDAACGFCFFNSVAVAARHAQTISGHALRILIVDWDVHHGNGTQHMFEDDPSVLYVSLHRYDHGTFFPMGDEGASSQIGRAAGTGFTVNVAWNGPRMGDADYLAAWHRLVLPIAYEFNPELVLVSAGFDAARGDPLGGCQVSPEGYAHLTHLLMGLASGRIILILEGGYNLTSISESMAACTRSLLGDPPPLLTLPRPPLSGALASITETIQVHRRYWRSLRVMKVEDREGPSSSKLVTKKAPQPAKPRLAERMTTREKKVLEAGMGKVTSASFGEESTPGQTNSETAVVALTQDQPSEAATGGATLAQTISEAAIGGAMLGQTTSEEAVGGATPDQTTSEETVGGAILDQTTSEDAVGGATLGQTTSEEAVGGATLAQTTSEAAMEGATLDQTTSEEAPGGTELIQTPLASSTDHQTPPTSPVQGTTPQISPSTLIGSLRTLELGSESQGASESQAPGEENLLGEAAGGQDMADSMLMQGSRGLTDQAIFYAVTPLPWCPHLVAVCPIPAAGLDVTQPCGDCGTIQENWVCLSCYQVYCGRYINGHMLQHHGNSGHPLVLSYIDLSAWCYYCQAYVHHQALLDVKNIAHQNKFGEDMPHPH
Put plainly: Inhibition of recombinant HDAC6 (unknown origin) expressed in Escherichia coli BL21(DE3) after 60 mins using trichostatin A by label-free mass spectrometry-based SAMDI assay.

The next experiment concerns A549. Briefly: Cytotoxicity against human A549 cells after 72 hrs by MTS assay. It counts as functional, cell-based. The settings on record: for pIC50: Homo sapiens, A549, 72 h, read-out: IC50; for IC50: a549. In outline:
(§1)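 Cells kept in DMEM with 10% FBS and 1% penicillin-streptomycin, seeded in 96-well plates for 24 h, then exposed to a range of drug concentrations for 72 h at 0.1% DMSO; viability read by MTS assay per manufacturer's protocol.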
In general terms: Tetrazolium dyes change colour on reduction, which living cells bring about.

A further experiment concerns Vero. Briefly: Cytotoxicity against African green monkey Vero cells after 72 hrs by MTS assay. It counts as cell-based. The settings on record: Chlorocebus sabaeus. In outline:
as §1

For another experiment, the system named is MCF7. Briefly: Cytotoxicity against human MCF7 cells after 72 hrs by MTS assay. It counts as functional, cell-based. The settings on record: for pIC50: Homo sapiens, MCF7, 72 h, read-out: IC50; for IC50: mcf7. In outline:
as §1

Chain of Histone deacetylase 1 (Q13547 whole entry): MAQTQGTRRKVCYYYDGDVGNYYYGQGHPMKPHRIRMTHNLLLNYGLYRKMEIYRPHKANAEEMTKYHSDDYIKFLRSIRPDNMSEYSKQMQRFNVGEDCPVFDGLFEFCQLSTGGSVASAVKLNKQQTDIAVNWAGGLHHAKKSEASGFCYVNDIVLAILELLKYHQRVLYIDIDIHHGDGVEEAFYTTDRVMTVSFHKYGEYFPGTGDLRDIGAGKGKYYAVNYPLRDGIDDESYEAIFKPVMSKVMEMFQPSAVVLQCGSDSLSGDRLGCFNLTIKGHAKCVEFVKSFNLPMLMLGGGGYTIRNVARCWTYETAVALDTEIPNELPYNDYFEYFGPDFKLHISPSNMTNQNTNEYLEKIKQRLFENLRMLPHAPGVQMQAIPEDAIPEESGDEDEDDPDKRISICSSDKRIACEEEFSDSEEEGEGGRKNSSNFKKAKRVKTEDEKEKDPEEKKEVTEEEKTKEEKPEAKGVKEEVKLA

Turning to `CC[C@H]1OC(=O)[C@H](C)[C@@H](O[C@@H]2C[C@](C)(OC)[C@@](O)(CN(C)Cc3ccc(-c4cn(CCCCCC(=O)NO)nn4)cc3)[C@@H](C)O2)[C@@H](C)[C@@H](O[C@H]2O[C@@H](C)C[C@@H](N(C)C)[C@@H]2O)[C@](C)(OC)C[C@@H](C)C(=O)[C@H](C)[C@H](O)[C@]1(C)O`, the pIC50 was 6.01 at Histone deacetylase 8, 6.11 in experiment [1], 6.19 at Histone deacetylase 1 and 8.23 in experiment [2]. In the experiment listed under Homo sapiens, the Imax is 50.7%.
In the same order, the values of `CC[C@H]1OC(=O)[C@H](C)[C@@H](O[C@@H]2C[C@](C)(OC)[C@H](O)[C@@H](C)O2)[C@@H](C)[C@@H](O[C@H]2O[C@@H](C)C[C@@H](N(C)Cc3ccc(-c4cn(CCCCCC(=O)NO)nn4)cc3)[C@@H]2O)[C@](C)(OC)C[C@@H](C)C(=O)[C@H](C)[C@H](O)[C@]1(C)O` (stereo in doubt) are 5.93, 6.11, 6.27, 8.44 and 45.1%.
On to `CC[C@H]1OC(=O)[C@@H](C)[C@H](O[C@H]2C[C@@](C)(OC)[C@](O)(CN(C)C)[C@H](C)O2)[C@H](C)[C@H](O[C@H]2O[C@@H](C)C[C@@H](N(C)Cc3ccc(-c4cn(CCCCCCC(=O)NO)nn4)cc3)[C@@H]2O)[C@@](C)(O)C[C@H](C)CN(C)[C@@H](C)[C@H](O)[C@@]1(C)O`, for which the pIC50 is 5.17 in the experiment on A549; 6.13 at Histone deacetylase 8; 6.24 in experiment [1]; 7.10 at Histone deacetylase 1; 7.72 in experiment [2]; 5.24 in the experiment with Vero. In the experiment listed under Homo sapiens, this compound registered an Imax of 43.4%.
In the case of `CC[C@@H]1OC(=O)[C@H](C)[C@@H](O[C@@H]2C[C@](C)(OC)[C@H](O)[C@@H](C)O2)[C@@H](C)[C@@H](O[C@@H]2O[C@H](C)C[C@H](N(C)Cc3cccc(-c4cn(CCCCCCC(=O)NO)nn4)c3)[C@H]2O)[C@](C)(O)C[C@@H](C)CN(C)[C@H](C)[C@@H](O)[C@]1(C)O`, the negative-log IC50 (pIC50) with A549 is 5.39; on Histone deacetylase 8, 5.84; in experiment [1] it was 6.22; on Histone deacetylase 1, 7.00; in the experiment with MCF7, 5.63; in experiment [2] it was 7.39. In the experiment with Vero, this compound gave a pIC50 of 5.08. Moreover, the Imax in the experiment listed under Homo sapiens amounted to 43.3%.
Take `CC[C@@H]1OC(=O)[C@@H](C)[C@H](O[C@@H]2C[C@](C)(OC)[C@@](O)(CN(C)C)[C@@H](C)O2)[C@H](C)[C@H](O[C@@H]2O[C@H](C)C[C@H](N(C)Cc3ccc(-c4cn(CCCCCCC(=O)NO)nn4)cc3)[C@H]2O)[C@@](C)(OC)C[C@H](C)C(=O)[C@@H](C)[C@@H](O)[C@@]1(C)O`: the pIC50 in the experiment on A549 is 5.45; on Histone deacetylase 8, 5.66; in experiment [1], 6.59; at Histone deacetylase 1, 7.48; in the experiment with MCF7 it was 5.84; in experiment [2], 7.50. The compound further showed a negative logarithm of the IC50 (pIC50) with Vero of 5.68. For the same compound, in the experiment filed under Homo sapiens, the Imax came out at 33.4%.
`CC[C@@H]1OC(=O)[C@@H](C)[C@H](O[C@H]2C[C@@](C)(OC)[C@@H](O)[C@H](C)O2)[C@H](C)[C@H](O[C@@H]2O[C@H](C)C[C@H](N(C)Cc3ccc(-c4cn(CCCCCCC(=O)NO)nn4)cc3)[C@H]2O)[C@@](C)(OC)C[C@H](C)C(=O)[C@@H](C)[C@@H](O)[C@@]1(C)O` (stereo in doubt): the pIC50 with A549 is 5.64; at Histone deacetylase 8, 6.15; in experiment [1], 6.61; on Histone deacetylase 1, 6.68; in the experiment on MCF7 it was 5.54; in experiment [2] it was 8.18. In the experiment on Vero, the pIC50 was 5.31. This compound also displayed an Imax in the experiment listed under Homo sapiens of 35.9%.
For the compound `CC[C@H]1OC(=O)[C@@H](C)[C@H](O[C@H]2C[C@@](C)(OC)[C@@H](O)[C@H](C)O2)[C@H](C)[C@H](O[C@H]2O[C@@H](C)C[C@@H](N(C)Cc3ccc(-c4cn(CCCCCCC(=O)NO)nn4)cc3)[C@@H]2O)[C@@](C)(O)C[C@H](C)CN(C)[C@@H](C)[C@H](O)[C@@]1(C)O` (stereo in doubt), the pIC50 in the experiment with A549 was 5.63; on Histone deacetylase 8, 6.50; in experiment [1] it was 6.55; at Histone deacetylase 1, 7.16; in the experiment on MCF7, 5.39; in experiment [2], 8.14. In the experiment on Vero, the negative logarithm of the IC50 (pIC50) is 5.23. For the same compound, in the experiment listed under Homo sapiens, the Imax came out at 41.4%.
`CC[C@H]1OC(=O)[C@@H](C)[C@H](O[C@H]2C[C@@](C)(OC)[C@](O)(CN(C)Cc3ccc(-c4cn(CCCCCCC(=O)NO)nn4)cc3)[C@H](C)O2)[C@H](C)[C@H](O[C@H]2O[C@@H](C)C[C@@H](N(C)C)[C@@H]2O)[C@@](C)(O)C[C@H](C)CN(C)[C@@H](C)[C@H](O)[C@@]1(C)O`: the IC50 entry in the experiment on A549 and in the experiment on MCF7 was “Not Active” in each case. The results for the pIC50 (at Histone deacetylase 8; at Histone deacetylase 1; in experiment [2]) were 6.09, 7.30 and 7.50, respectively.
On to `CC[C@@H]1OC(=O)[C@H](C)[C@@H](O[C@@H]2C[C@](C)(OC)[C@@](O)(CN(C)Cc3ccc(-c4cn(CCCCCC(=O)NO)nn4)cc3)[C@@H](C)O2)[C@@H](C)[C@@H](O[C@@H]2O[C@H](C)C[C@H](N(C)C)[C@H]2O)[C@](C)(O)C[C@@H](C)CN(C)[C@H](C)[C@@H](O)[C@]1(C)O`, for which the negative-log IC50 (pIC50) was 6.10 at Histone deacetylase 8, 6.43 in experiment [1], 6.69 at Histone deacetylase 1 and 7.50 in experiment [2]. This compound also displayed an Imax in the experiment filed under Homo sapiens of 46.1%.
As for `CC[C@H]1OC(=O)[C@H](C)C(=O)[C@H](C)[C@@H](O[C@@H]2O[C@H](C)C[C@H](N(C)Cc3cccc(-c4cn(CCCCCC(=O)NO)nn4)c3)[C@H]2O)[C@@](C)(OC)C[C@@H](C)C2=NCCN3C(=O)O[C@@]1(C)[C@H]3[C@H]2C`, the IC50 result (in the experiment with A549; in experiment [1]; with MCF7) was “Not Active” each time. Besides, the negative-log IC50 (pIC50) was 5.49 at Histone deacetylase 8, 6.96 at Histone deacetylase 1 and 7.76 in experiment [2]. The Imax in the experiment listed under Homo sapiens was found to be 71%.

The values above are taken from ChEMBL document CHEMBL3734738, “A structure-activity relationship of non-peptide macrocyclic histone deacetylase inhibitors and their anti-proliferative and anti-inflammatory activities” (Bioorg Med Chem, 2015).
